A short description of series [1]: Drug degradation in human liver microsomes at 1 uM measured over 60 mins by LC-MS/MS analysis. Format: ADME, Microsome. To be noted: read-out: Drug degradation. In short, it runs like this:
(§1)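 Human or rat liver microsomes (0.4 mg/mL protein final) in 0.1 M phosphate buffer pH 7.4 with 1 μM compound at 37°C. Reaction started with an NADPH-regenerating system plus MgCl2. Samples were quenched with ice-cold acetonitrile at time points over 60 min. Remaining parent was measured by LC-MS, and the first-order depletion rate constant came from an exponential decay fit.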

Series [2] can be described thus: Degradation half life in rat liver microsomes at 1 uM by LC-MS/MS analysis. The class given is ADME, Microsome. In outline: as §1
The nature of series [3]: Degradation half life in rat plasma at 1000 ng/ml by LC-MS/MS analysis. Format: ADME, cell-free. In outline:
(§2)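 Pooled human plasma (3 donors) or pooled male Sprague-Dawley rat plasma, thawed at 37°C. Spiked to a nominal 1000 ng/mL final (0.2% DMSO, 0.4% acetonitrile final) and incubated at 37°C. Aliquots were snap-frozen at time points over 4 h (n=3 per time point). Quantified by LC-MS against a same-species blank-plasma calibration with a leucine enkephalin internal standard.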

Series [4] in a line: Drug degradation in human plasma at 1000 ng/ml measured over 240 mins by LC-MS/MS analysis. Format: ADME, cell-free. To be noted: read-out: Drug degradation. In short, it runs like this: as §2
Series [5] has as its target T1, Sodium- and chloride-dependent glycine transporter 2 (Homo sapiens) (UniProt Q9Y345).
T1 sequence (whole entry): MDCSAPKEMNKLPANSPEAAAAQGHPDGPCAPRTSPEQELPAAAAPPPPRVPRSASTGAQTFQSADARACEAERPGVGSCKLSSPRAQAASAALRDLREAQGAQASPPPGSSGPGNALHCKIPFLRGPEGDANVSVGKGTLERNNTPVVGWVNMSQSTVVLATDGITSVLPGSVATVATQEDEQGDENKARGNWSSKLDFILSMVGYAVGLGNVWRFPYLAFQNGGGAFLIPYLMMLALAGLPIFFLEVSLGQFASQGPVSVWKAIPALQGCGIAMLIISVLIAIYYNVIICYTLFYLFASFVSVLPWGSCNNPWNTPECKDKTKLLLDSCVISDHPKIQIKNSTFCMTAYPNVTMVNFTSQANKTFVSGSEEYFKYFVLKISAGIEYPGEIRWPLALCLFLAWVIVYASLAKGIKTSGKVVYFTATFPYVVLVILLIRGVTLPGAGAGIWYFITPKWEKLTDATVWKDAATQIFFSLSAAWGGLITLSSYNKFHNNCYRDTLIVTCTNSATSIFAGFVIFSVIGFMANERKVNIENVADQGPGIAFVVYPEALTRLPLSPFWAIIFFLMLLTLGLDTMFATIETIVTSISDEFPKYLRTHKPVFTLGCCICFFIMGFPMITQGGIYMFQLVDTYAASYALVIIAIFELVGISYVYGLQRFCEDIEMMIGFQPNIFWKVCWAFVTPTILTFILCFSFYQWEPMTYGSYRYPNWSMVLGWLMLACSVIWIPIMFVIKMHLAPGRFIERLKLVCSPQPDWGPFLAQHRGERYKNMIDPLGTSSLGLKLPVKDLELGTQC
Put plainly: Inhibition of recombinant human GlyT2a expressed in Xenopus laevis oocytes assessed as reduction in channel current at 30 nM by two-electrode voltage clamp electrophysiology. Format: cell-based. In outline:
(§3)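 GlyT2-expressing oocytes under two-electrode voltage clamp at -60 mV. Glycine concentration responses were run first without inhibitor, then after 2 min pre-application of inhibitor (10 nM, 30 nM or 1 μM) in ND96, followed by increasing glycine. Plateau currents were normalised to each cell's Imax at 300 μM glycine without inhibitor. ANOVA was applied to EC50 and Imax.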

Series [6] concerns the target T1, Sodium- and chloride-dependent glycine transporter 2 (Homo sapiens). Briefly: Inhibition of recombinant human GlyT2a expressed in Xenopus laevis oocytes assessed as reduction in channel current at 10 nM by two-electrode voltage clamp electrophysiology. The class given is cell-based. In short, it runs like this:
as §3

In series [7] the target is T2, Sodium- and chloride-dependent glycine transporter 1 (Homo sapiens) (UniProt P48067).
T2 sequence (whole entry): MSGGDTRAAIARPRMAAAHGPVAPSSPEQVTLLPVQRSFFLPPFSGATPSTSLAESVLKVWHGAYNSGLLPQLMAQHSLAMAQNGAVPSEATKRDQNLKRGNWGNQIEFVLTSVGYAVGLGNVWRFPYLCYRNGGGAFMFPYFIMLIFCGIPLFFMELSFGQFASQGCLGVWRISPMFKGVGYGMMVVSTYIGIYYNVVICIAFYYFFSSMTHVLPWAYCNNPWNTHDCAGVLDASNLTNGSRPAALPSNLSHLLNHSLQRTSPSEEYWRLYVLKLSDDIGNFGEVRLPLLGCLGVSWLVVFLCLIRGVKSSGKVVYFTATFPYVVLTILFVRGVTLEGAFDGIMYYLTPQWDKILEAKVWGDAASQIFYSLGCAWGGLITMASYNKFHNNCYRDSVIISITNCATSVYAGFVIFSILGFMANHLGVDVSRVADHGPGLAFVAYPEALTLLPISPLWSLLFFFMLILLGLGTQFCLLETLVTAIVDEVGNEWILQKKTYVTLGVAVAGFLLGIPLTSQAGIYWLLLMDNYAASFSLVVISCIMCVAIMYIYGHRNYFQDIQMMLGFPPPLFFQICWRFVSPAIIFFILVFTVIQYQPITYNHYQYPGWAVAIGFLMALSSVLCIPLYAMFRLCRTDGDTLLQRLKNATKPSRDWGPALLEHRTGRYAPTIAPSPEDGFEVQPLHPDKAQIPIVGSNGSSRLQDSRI
Briefly: Inhibition of recombinant human GlyT1b expressed in Xenopus laevis oocytes assessed as reduction in [3H]glycine uptake at 0.1 to 1 uM pretreated for 2 mins followed by [3H]glycine addition and measured after 30 mins by scintillation counting method. Format: cell-based.

In series [8] the target is T3, Sodium- and chloride-dependent glycine transporter 1 (Homo sapiens, UniProt P48067).
T3 sequence (P48067 whole entry): T2 sequence (whole entry)
Put plainly: Inhibition of recombinant human GlyT1b expressed in Xenopus laevis oocytes assessed as reduction in channel current by two-electrode voltage clamp electrophysiology. The class given is cell-based.

Series [9] has as its target T4, Sodium- and chloride-dependent glycine transporter 2 (Homo sapiens, UniProt Q9Y345).
T4 sequence (Q9Y345 whole entry): T1 sequence (whole entry)
Briefly: Inhibition of recombinant human GlyT2a expressed in Xenopus laevis oocytes assessed as reduction in channel current by two-electrode voltage clamp electrophysiology. Format: cell-based.

The target of series [10] is T1, Sodium- and chloride-dependent glycine transporter 2 (Homo sapiens). Briefly: Inhibition of recombinant human GlyT2a expressed in Xenopus laevis oocytes assessed as reduction in channel current by two-electrode voltage clamp electrophysiology relative to control. Format: cell-based.
Series [11] shares this target. Put plainly: Inhibition of recombinant human GlyT2a expressed in Xenopus laevis oocytes assessed as reduction in channel current at 1 uM by two-electrode voltage clamp electrophysiology. The class given is cell-based. In outline:
as §3

In a further series the test system is GlyT2 (Homo sapiens). Briefly: Inhibition of recombinant human GlyT2a expressed in expressed in Xenopus laevis oocytes assessed as reduction in [3H]glycine uptake at 0.1 to 1 uM pretreated for 2 mins followed by [3H]glycine addition and measured after 30 mins by scintillation counting method.
The subject of another series is Rattus norvegicus. Briefly: Analgesic activity in Sprague-Dawley rat model of neuropathic pain assessed as reduction in allodynia at 30 mg/kg, ip administered as single dose measured after 90 mins post injection. The class given is functional, organism-based. In outline: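 Male Sprague-Dawley rats were tested 14 days after nerve-constriction surgery. Mechanical paw withdrawal threshold was measured with von Frey filaments (0.4–15.1 g) by the up-down method, bounded at 0.2 and 15 g. Rats got a single ip injection with vehicle of 1% DMSO, 10% Solutol HS15 in 0.9% saline. Testing ran at 15–360 min post-injection with Bonferroni comparisons against vehicle.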

Series [12] in a line: Toxicity in Sprague-Dawley rat model of neuropathic pain assessed as induction of abdominal pain rat 30 mg/kg, ip administered as single dose measured up to 60 mins post injection. The class given is organism-based. The note with it: in vivo, 1 h. In short, it runs like this:
(§4)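 Male Sprague-Dawley rats underwent chronic nerve constriction surgery, and neuropathic pain developed over 14 days. Rats were housed in groups of 4 and acclimatised to test chambers. Single ip injection of drug or vehicle (1% DMSO, 10% Solutol HS15 in 0.9% saline). Adverse behaviours were scored over the post-injection period alongside von Frey testing, with vehicle as comparison.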

Series [13] can be described thus: Toxicity in Sprague-Dawley rat model of neuropathic pain assessed as induction of writhing behaviour rat 30 mg/kg, ip administered as single dose measured up to 60 mins post injection. Format: organism-based. To be noted: in vivo, 1 h. In outline: as §4
Series [14] in a line: Toxicity in Sprague-Dawley rat model of neuropathic pain assessed as induction of recumbent behaviour rat 30 mg/kg, ip administered as single dose measured up to 60 mins post injection. Format: organism-based. To be noted: in vivo, 1 h. In short, it runs like this: as §4
Series [15] concerns the target T1, Sodium- and chloride-dependent glycine transporter 2 (Homo sapiens). Briefly: Slow reversible inhibition of recombinant human GlyT2a expressed in Xenopus laevis oocytes assessed as recovery of transport current at IC50 followed by compound wash out followed by glycine re-application at 5 mins intervals throughout wash time course and measured after 30 mins by two-electrode voltage clamp electrophysiology. Format: cell-based. On the set-up: scale not given: the % may be the effect or the level left.

Results on two molecules are retold here after ChEMBL document CHEMBL4480400, “Development of an N-Acyl Amino Acid That Selectively Inhibits the Glycine Transporter 2 To Produce Analgesia in a Rat Model of Chronic Pain” (J Med Chem, 2019).

Each structure is given as a SMILES string. Activity calls are given as the source filed them.

With `CCCCCCCC/C=C\CCCCCCCC(=O)N[C@@H](CCCCN)C(=O)O.Cl`, the metabolised at 1 h, 1 µM in [1] was less than 15%. In addition, the results for the t1/2 in series [2] and in series [3] were 0.9 h and 1.43 h, respectively. For the same molecule, the metabolised at 4 h, 1000 ng/ml in series [4] was less than 15%. The Imax worked out at 62.4% in [5], 82.8% in series [6], 86.8% in series [10] and 30.2% in [11]. Also, in series [7], the inhibition entry was “inactive”. Besides, the IC50 in series [8] was greater than 3000 nM; in series [9], 25.5 nM. The inhibition result with GlyT2 (Homo sapiens) was “Active”.
Take `COc1cc(C(=O)NCC2(N(C)C)CCCC2)cc(OC)c1OCc1ccccc1`: the Imax in series [10] stood at 93%. Besides, the result in the series on Rattus norvegicus was Active. Besides, the Activity result is “Toxic” in [12], “Toxic” in series [13], “Toxic” in [14] and 35% in [15].
